# Assay results reported in ChEMBL document CHEMBL1142416, “Pharmacological exploitation of the peroxisome proliferator-activated receptor gamma agonist ciglitazone to develop a novel class of androgen receptor-ablative agents” (J Med Chem, 2008).
# The source made the active and inactive calls. No cut-off for these calls is given here.
# How the values were obtained:
# LNCaP [1] = test: Suppression of androgen receptor protein expression in human LNCaP cells at 60 uM by Western blotting; type: functional, cell-based
# Outline: (§1)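 LNCaP cells (1×10⁶/T25 flask) were exposed in 10% FBS-supplemented medium; dose series ran 72 h. Protein extracts were resolved on 10% SDS-PAGE and transferred to nitrocellulose, then blocked in 5% milk/TBST. Blots were probed overnight at 4°C with mouse anti-AR or anti-β-actin (1:1000), then HRP goat anti-mouse (1:2500, 1 h), and detected by enhanced chemiluminescence.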
# LNCaP [2] = test: Suppression of androgen receptor mRNA expression in human LNCaP cells at 60 uM by RT-PCR; type: functional, cell-based
# Outline: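 LNCaP cells (1×10⁶/T25 flask) were treated in 10% FBS-supplemented medium for various times. Total RNA was isolated and 6 μg reverse-transcribed. AR and β-actin (reference) were amplified by PCR with gene-specific primers, and products were resolved on 1.5% agarose gels.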
# LNCaP [3] = test: Inhibition of androgen receptor protein expression in human LNCaP cells after 72 hrs by Western blotting; type: functional, cell-based; outline: as §1
# LNCaP [4] = test: Induction of apoptosis in human LNCaP cells assessed as PARP cleavage after 72 hrs; type: functional, cell-based
# Outline: (§2)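 LNCaP cells were treated over a dose range for 72 h. Lysates were prepared with protease/phosphatase inhibitors and run on 10% SDS-PAGE, then transferred to nitrocellulose. PARP cleavage and caspase-3 and caspase-7 processing were detected by immunoblot with chemiluminescence.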
# LNCaP [5] = test: Induction of apoptosis in human LNCaP cells assessed as caspase 7 activation after 72 hrs; type: functional, cell-based; outline: as §2
# LNCaP [6] = test: Induction of apoptosis in human LNCaP cells assessed as caspase 3 activation after 72 hrs; type: functional, cell-based; outline: as §2
# LNCaP [7] = test: Inhibition of androgen receptor mRNA expression in human LNCap cells after 72 hrs; type: functional, cell-based; conditions: in the assay text read “protein expression” for “mRNA expression”
# LNCaP [8] = test: Suppression of androgen receptor protein expression in human LNCaP cells at 30 uM by Western blotting; type: functional, cell-based; outline: as §1
# LNCaP [9] = test: Cell cycle arrest in human LNCaP cells assessed as accumulation at subG1 phase at 2.5 uM after 72 hrs; type: functional
# Outline: (§3)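 LNCaP cells were plated at 2.5 × 10⁶ cells/well and treated at the stated concentrations for 72 h. They were washed in PBS, trypsinized and fixed in ice-cold 80% ethanol overnight at 4°C. Staining used propidium iodide (50 μg/ml) with RNase A (100 units/ml) in PBS. Phase distribution was measured by flow cytometry; values are the mean of two independent determinations.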
# LNCaP [10] = test: Cell cycle arrest in human LNCaP cells assessed as accumulation at G2/M phase at 7.5 uM after 72 hrs; type: functional; outline: as §3
# LNCaP [11] = test: Cell cycle arrest in human LNCaP cells assessed as accumulation at S phase at 10 uM after 72 hrs; type: functional; outline: as §3
# LNCaP [12] = test: Antitumor activity against androgen responsive human LNCaP cells by MTT assay at 72 hrs; type: functional, cell-based
# Outline: (§4)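 LNCaP or PC-3 cells were seeded at 6000/well in 10% FBS RPMI 1640 for 24 h. They were then treated at various concentrations in 5% FBS RPMI 1640 for 48 or 72 h, with DMSO-matched controls. MTT (0.5 mg/ml) was added for 2 h at 37°C and the dye solubilized in DMSO. A570 was read in six replicates, and IC50 was taken from dose-response.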
# PC-3 [13] = test: Antitumor activity against androgen non-responsive human PC3 cells by MTT assay at 72 hrs; type: functional, cell-based; conditions: PC-3, 72 h; outline: as §4
# LNCaP [14] = test: Cell cycle arrest in human LNCaP cells assessed as accumulation at S phase at 7.5 uM after 72 hrs; type: functional; outline: as §3
# PC-3 [15] = test: Antitumor activity against androgen non-responsive human PC3 cells by MTT assay at 48 hrs; type: functional, cell-based; conditions: PC-3, 48 h; outline: as §4
# LNCaP [16] = test: Cell cycle arrest in human LNCaP cells assessed as accumulation at G2/M phase at 1 uM after 72 hrs; type: functional; outline: as §3
# LNCaP [17] = test: Cell cycle arrest in human LNCaP cells assessed as accumulation at subG1 phase at 10 uM after 72 hrs; type: functional; outline: as §3
# LNCaP [18] = test: Cell cycle arrest in human LNCaP cells assessed as accumulation at G1 phase at 1 uM after 72 hrs; type: functional; outline: as §3
# LNCaP [19] = test: Cell cycle arrest in human LNCaP cells assessed as accumulation at subG1 phase at 1 uM after 72 hrs; type: functional; outline: as §3
# LNCaP [20] = test: Cell cycle arrest in human LNCaP cells assessed as accumulation at G1 phase at 7.5 uM after 72 hrs; type: functional; outline: as §3
# LNCaP [21] = test: Cell cycle arrest in human LNCaP cells assessed as accumulation at G1 phase at 10 uM after 72 hrs; type: functional; outline: as §3
# LNCaP [22] = test: Antitumor activity against androgen responsive human LNCaP cells by MTT assay at 48 hrs; type: functional, cell-based; outline: as §4
# LNCaP [23] = test: Cell cycle arrest in human LNCaP cells assessed as accumulation at G2/M phase at 2.5 uM after 72 hrs; type: functional; outline: as §3
# LNCaP [24] = test: Cell cycle arrest in human LNCaP cells assessed as accumulation at G2/M phase at 10 uM after 72 hrs; type: functional; outline: as §3
# LNCaP [25] = test: Cell cycle arrest in human LNCaP cells assessed as accumulation at G1 phase at 2.5 uM after 72 hrs; type: functional; outline: as §3
# LNCaP [26] = test: Cell cycle arrest in human LNCaP cells assessed as accumulation at S phase at 1 uM after 72 hrs; type: functional; outline: as §3
# LNCaP [27] = test: Cell cycle arrest in human LNCaP cells assessed as accumulation at subG1 phase at 5 uM after 72 hrs; type: functional; outline: as §3
# LNCaP [28] = test: Cell cycle arrest in human LNCaP cells assessed as accumulation at S phase at 5 uM after 72 hrs; type: functional; outline: as §3
# LNCaP [29] = test: Decrease in androgen receptor protein expression in human LNCaP cells at 5 uM after 48 hrs by immunocytochemical method; type: functional, cell-based
# Outline: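 LNCaP cells were seeded on coverslips (2.5 × 10⁵/well) for 24 h, then exposed to 5 μM for 48 h. They were fixed and permeabilized with 0.1% Triton X-100 in PBS for 1 h. Mouse anti-AR (1:100) was applied for 12 h at room temperature, then Alexa Fluor 488 goat anti-mouse IgG (1:100) for 2 h. Nuclei were counterstained with DAPI and slides imaged by microscopy.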
# LNCaP [30] = test: Cell cycle arrest in human LNCaP cells assessed as accumulation at subG1 phase at 7.5 uM after 72 hrs; type: functional; outline: as §3
# LNCaP [31] = test: Cell cycle arrest in human LNCaP cells assessed as accumulation at G1 phase at 5 uM after 72 hrs; type: functional; outline: as §3
# LNCaP [32] = test: Cell cycle arrest in human LNCaP cells assessed as accumulation at G2/M phase at 5 uM after 72 hrs; type: functional; outline: as §3
# LNCaP [33] = test: Cell cycle arrest in human LNCaP cells assessed as accumulation at S phase at 2.5 uM after 72 hrs; type: functional; outline: as §3
structure (smiles),measurement,setting,value
CC1(COc2ccc(CC3SC(=O)NC3=O)cc2)CCCCC1 (configuration not stated),Activity,LNCaP [1],Active
same,Activity,LNCaP [2],Active
CC1(COc2cccc(/C=C3\SC(=O)NC3=O)c2)CCCCC1,Activity,LNCaP [3],Dose-dependent effect
CCOc1cc(/C=C2\SC(=O)NC2=O)ccc1OCC1(C)CCCCC1,Activity,LNCaP [3],Dose-dependent effect
CC1(CN2C(=O)S/C(=C\c3cc(Br)c(O)c(Br)c3)C2=O)CCCCC1,Activity,LNCaP [4],Dose-dependent effect
same,Activity,LNCaP [5],Dose-dependent effect
same,Activity,LNCaP [6],Dose-dependent effect
same,IC50,LNCaP [3],4 µM
same,Activity,LNCaP [7],Active
CC1(COc2ccc(/C=C3\SC(O)=NC3=O)cc2)CCCCC1,Activity,LNCaP [8],Active
CC1(CN2C(=O)SC(Cc3ccc(O)c(C(F)(F)F)c3)C2=O)CCCCC1 (configuration not stated),Activity,LNCaP [3],Dose-dependent effect
CC1(CN2C(=O)S/C(=C\c3ccc(O)cc3)C2=O)CCCCC1,Activity,LNCaP [3],Dose-dependent effect
CC1(CN2C(=O)S/C(=C\c3ccc(O)c(C(F)(F)F)c3)C2=O)CCCCC1,Activity,LNCaP [9],2%
same,Activity,LNCaP [10],2%
same,Activity,LNCaP [11],21%
same,Activity,LNCaP [4],Dose-dependent effect
same,IC50,LNCaP [12],3 µM
same,IC50,PC-3 [13],12 µM
same,Activity,LNCaP [14],15%
same,IC50,PC-3 [15],15 µM
same,Activity,LNCaP [16],14%
same,Activity,LNCaP [5],Dose-dependent effect
same,Activity,LNCaP [17],28%
same,Activity,LNCaP [18],66%
same,Activity,LNCaP [19],1%
same,Activity,LNCaP [20],63%
same,Activity,LNCaP [21],51%
same,IC50,LNCaP [22],8 µM
same,Activity,LNCaP [23],14%
same,Activity,LNCaP [6],Dose-dependent effect
same,IC50,LNCaP [3],2 µM
same,Activity,LNCaP [24],0%
same,Activity,LNCaP [25],65%
same,Activity,LNCaP [26],19%
same,Activity,LNCaP [27],10%
same,Activity,LNCaP [28],18%
same,Activity,LNCaP [29],Active
same,Activity,LNCaP [30],20%
same,Activity,LNCaP [7],Active
same,Activity,LNCaP [31],69%
same,Activity,LNCaP [32],3%
same,Activity,LNCaP [33],19%
